In one experiment the target is Glutamate receptor 2 (Homo sapiens, UniProt P42262). In words: Ability to displace binding of [3H]AMPA to recombinant human Ionotropic glutamate receptor AMPA 2.
Another experiment addresses Glutamate receptor 3 (Homo sapiens, UniProt P42263). In words: Ability to displace binding of [3H]AMPA to recombinant human Ionotropic glutamate receptor AMPA 3. The gist of the method: (§1)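 Radioligand displacement with [3H]AMPA on membranes from HEK 293 cells expressing the cloned human AMPA receptor subunit. Ki (μM) reported as the mean ± SEM of at least three determinations.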

Another experiment has as its target Glutamate receptor 1 (Homo sapiens, UniProt P42261). Kind of experiment: Ability to displace binding of [3H]AMPA to recombinant human Ionotropic glutamate receptor AMPA 1. The gist of the method:
as §1

Experiment [1] deals with T1, Glutamate receptor ionotropic, kainate 2 (Homo sapiens, UniProt Q13002). Kind of experiment: Ability to displace binding of [3H]KA to recombinant human KA receptor Ionotropic glutamate receptor ionotropic kainate 2 expressed in EK 293 cell membranes. The gist of the method: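 Displacement of [3H]KA binding on membranes from HEK 293 cells expressing the recombinant human kainate receptor subunit. Ki (μM) given as the mean ± SEM from at least three determinations.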
T1 sequence (Q13002 whole entry): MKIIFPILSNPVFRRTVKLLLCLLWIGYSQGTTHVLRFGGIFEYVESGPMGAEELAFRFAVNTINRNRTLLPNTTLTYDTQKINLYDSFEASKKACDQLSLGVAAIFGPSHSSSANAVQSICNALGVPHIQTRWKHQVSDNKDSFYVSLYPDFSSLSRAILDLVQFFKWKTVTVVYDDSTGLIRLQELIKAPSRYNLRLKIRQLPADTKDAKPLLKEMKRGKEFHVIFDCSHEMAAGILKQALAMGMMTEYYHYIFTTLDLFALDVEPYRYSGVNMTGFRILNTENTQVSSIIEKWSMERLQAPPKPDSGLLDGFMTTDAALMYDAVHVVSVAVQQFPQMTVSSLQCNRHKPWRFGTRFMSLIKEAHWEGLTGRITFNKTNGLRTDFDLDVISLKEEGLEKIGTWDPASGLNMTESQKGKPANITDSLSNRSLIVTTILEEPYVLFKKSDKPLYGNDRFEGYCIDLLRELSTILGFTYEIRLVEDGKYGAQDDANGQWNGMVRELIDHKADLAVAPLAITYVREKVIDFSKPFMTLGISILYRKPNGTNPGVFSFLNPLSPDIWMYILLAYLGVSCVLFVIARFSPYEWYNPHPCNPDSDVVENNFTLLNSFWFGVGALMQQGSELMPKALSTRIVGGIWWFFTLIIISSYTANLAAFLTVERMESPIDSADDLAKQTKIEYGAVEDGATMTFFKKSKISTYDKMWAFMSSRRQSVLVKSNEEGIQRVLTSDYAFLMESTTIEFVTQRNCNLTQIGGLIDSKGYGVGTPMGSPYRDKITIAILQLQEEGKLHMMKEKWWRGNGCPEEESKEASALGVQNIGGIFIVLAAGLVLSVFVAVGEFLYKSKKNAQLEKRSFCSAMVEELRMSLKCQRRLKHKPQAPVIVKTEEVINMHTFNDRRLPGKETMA

For the next experiment, the target named is Glutamate receptor 4 (Homo sapiens, UniProt P48058). In words: Ability to displace binding of [3H]AMPA to recombinant human Ionotropic glutamate receptor AMPA 4. The gist of the method:
as §1

Experiment [2] concerns the target Glutamate receptor ionotropic, kainate 1 (Homo sapiens) (UniProt P39086). Kind of experiment: Ability to displace binding of [3H]KA to recombinant human Ionotropic glutamate receptor ionotropic kainate 1.
Experiment [3] concerns the target T1, Glutamate receptor ionotropic, kainate 2. Kind of experiment: Ability to displace binding of [3H]KA to recombinant human KA receptor Ionotropic glutamate receptor ionotropic kainate 2.
Experiment [4] concerns the target Glutamate receptor ionotropic, kainate 3 (Homo sapiens) (UniProt Q13003). In words: Ability to displace binding of [3H]KA to recombinant human KA receptor Ionotropic glutamate receptor ionotropic kainate 3.
Experiment [5] can be described thus: Compound was administered orally 1 h prior to trigeminal stimulation and was evaluated for the decrease extravasation.

Our source for the Ki and ID50 values is ChEMBL document CHEMBL1136004, “Ethyl (3S,4aR,6S,8aR)-6-(4-ethoxycar- bonylimidazol-1-ylmethyl)decahydroiso-quinoline-3-carboxylic ester: a prodrug of a GluR5 kainate receptor antagonist active in two animal models of acute migraine” (J Med Chem, 2002).

In general, Ki refers to the equilibrium dissociation constant of an inhibitor or competing ligand from its target.

Glutamate receptor 1, sequence (P42261 whole entry): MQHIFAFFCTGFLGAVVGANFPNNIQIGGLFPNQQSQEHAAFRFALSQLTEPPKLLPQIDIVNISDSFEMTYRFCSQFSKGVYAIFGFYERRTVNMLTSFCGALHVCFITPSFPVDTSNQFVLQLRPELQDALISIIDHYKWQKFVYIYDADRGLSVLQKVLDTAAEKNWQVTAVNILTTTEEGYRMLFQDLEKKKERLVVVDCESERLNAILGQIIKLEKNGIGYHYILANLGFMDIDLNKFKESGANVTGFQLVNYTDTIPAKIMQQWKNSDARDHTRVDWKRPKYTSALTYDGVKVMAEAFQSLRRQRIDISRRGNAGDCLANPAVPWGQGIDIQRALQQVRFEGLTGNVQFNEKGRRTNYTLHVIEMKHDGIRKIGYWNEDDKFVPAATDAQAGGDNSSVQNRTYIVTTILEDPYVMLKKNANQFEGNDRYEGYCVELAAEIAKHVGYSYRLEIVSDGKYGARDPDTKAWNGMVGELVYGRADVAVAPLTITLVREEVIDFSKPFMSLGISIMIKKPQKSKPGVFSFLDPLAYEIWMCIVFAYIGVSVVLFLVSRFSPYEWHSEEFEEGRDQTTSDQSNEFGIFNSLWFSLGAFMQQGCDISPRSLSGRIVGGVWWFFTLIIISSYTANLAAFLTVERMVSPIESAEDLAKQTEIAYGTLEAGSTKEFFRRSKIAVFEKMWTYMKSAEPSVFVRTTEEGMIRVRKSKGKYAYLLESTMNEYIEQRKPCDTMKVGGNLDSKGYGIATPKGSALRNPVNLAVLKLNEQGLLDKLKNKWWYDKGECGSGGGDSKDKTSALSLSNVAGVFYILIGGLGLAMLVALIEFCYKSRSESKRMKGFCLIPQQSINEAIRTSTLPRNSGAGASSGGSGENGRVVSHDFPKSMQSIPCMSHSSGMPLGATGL
Glutamate receptor 4, sequence (P48058 whole entry): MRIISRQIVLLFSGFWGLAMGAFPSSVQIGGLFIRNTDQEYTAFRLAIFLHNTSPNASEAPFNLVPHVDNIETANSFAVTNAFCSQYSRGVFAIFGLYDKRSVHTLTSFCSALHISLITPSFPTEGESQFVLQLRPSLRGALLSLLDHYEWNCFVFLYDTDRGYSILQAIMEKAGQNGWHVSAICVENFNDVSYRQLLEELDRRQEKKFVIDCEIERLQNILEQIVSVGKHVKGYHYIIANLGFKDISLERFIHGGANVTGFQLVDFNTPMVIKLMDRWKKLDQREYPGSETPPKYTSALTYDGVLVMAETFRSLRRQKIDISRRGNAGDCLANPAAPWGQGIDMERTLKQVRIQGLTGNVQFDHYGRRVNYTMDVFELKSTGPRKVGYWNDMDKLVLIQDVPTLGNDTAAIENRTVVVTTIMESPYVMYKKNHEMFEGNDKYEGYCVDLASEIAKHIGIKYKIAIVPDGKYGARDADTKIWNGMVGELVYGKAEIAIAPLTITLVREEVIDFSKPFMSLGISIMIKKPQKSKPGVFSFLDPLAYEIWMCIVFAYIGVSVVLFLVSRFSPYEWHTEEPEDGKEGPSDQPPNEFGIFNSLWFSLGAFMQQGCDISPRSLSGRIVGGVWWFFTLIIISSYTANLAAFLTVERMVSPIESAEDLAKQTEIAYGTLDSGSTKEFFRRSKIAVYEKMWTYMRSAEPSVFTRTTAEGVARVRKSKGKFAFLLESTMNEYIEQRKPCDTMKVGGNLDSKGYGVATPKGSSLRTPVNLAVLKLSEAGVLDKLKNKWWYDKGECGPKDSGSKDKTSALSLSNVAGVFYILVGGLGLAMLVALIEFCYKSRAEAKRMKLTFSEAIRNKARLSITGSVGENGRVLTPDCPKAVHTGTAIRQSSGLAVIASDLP
Glutamate receptor 3, sequence (P42263 whole entry): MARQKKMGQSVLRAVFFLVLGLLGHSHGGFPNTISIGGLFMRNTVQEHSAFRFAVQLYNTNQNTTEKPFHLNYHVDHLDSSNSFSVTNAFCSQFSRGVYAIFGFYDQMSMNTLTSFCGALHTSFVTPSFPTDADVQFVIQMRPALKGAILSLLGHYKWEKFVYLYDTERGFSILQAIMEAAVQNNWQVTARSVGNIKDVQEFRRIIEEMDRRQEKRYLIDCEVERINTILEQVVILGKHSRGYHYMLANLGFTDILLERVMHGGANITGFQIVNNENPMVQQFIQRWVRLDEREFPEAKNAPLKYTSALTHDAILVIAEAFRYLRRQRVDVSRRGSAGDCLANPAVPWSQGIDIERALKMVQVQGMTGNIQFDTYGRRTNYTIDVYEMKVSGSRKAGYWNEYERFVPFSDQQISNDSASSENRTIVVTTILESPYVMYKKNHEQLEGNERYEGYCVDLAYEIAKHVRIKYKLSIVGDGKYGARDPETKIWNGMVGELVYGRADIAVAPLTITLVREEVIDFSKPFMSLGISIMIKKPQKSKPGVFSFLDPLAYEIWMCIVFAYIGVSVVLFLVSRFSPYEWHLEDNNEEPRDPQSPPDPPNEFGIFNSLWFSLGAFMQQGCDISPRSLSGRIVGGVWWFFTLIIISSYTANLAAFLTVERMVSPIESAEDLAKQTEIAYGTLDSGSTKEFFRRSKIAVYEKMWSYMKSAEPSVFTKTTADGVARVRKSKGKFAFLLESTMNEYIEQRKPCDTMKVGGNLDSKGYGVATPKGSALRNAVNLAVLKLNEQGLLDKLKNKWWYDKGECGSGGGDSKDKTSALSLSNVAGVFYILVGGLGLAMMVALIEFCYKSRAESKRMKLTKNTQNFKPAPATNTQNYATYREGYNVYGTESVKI
Glutamate receptor 2, sequence (P42262 whole entry): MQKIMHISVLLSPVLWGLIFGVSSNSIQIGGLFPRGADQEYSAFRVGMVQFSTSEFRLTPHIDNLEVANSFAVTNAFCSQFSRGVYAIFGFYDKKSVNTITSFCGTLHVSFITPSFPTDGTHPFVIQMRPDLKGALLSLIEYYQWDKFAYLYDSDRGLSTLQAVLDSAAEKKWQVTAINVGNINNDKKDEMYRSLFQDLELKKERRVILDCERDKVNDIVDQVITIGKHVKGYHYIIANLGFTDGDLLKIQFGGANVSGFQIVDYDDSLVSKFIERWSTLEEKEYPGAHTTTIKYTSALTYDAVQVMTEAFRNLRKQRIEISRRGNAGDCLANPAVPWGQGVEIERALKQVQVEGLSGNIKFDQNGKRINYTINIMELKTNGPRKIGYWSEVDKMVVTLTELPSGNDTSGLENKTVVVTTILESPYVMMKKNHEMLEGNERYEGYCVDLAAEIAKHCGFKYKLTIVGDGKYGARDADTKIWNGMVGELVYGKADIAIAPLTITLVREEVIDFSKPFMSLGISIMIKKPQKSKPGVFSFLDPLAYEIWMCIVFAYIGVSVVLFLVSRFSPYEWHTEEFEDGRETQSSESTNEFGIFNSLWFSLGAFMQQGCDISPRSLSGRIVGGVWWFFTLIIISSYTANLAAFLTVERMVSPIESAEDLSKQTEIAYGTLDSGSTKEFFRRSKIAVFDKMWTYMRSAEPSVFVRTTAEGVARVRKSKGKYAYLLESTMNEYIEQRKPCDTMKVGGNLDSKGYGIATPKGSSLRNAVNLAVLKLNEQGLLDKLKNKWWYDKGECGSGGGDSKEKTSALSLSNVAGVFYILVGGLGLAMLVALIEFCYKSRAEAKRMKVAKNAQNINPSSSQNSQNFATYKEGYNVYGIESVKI

Consider `O=C(O)c1cn(C[C@H]2CC[C@H]3CN[C@H](C(=O)O)C[C@H]3C2)cn1`, for which the inhibition constant Ki at Glutamate receptor 2 worked out at 117 µM; on Glutamate receptor 3, 247 µM; at Glutamate receptor 1, 134 µM; in experiment [1], 236 µM; at Glutamate receptor 4 it was 262 µM; in experiment [2], 0.156 µM. The inhibition constant (Ki) in experiment [3] is above 1000 µM; in experiment [4], 48.5 µM.

For `CN(C)CCc1c[nH]c2ccc(Cn3cncn3)cc12` [RIZATRIPTAN], the ID50 in experiment [5] worked out at 8 µg/kg.

For `NS(=O)(=O)c1cccc2c1c([N+](=O)[O-])cc1nc(O)c(O)nc12` [NBQX], at Glutamate receptor 1, the inhibitory constant (Ki) worked out at 1.6 µM.

As for `O=C(O)[C@@H]1C[C@H]2C[C@@H](CCc3nn[nH]n3)CC[C@H]2CN1` [TEZAMPANEL ANHYDROUS], the Ki is 32 µM on Glutamate receptor 3; 9.2 µM at Glutamate receptor 1; above 100 µM in experiment [1]; 50 µM at Glutamate receptor 4; 4.2 µM in experiment [2]; above 100 µM in experiment [3]. In addition, in experiment [4], the inhibitory constant (Ki) is above 100 µM.
